The target of assay [1] is T1, Collagenase 3 (Homo sapiens, UniProt P45452). Description: Inhibition of human recombinant MMP13 by HxBPyne probe-based competitive activity based protein profiling assay.
For assay [2], the target named is T2, Neutrophil collagenase (Homo sapiens, UniProt P22894). Description: Inhibition of human recombinant MMP8 at 200 uM by HxBPyne probe-based competitive activity based protein profiling assay in presence of 5 uM HxBpane competitor. In outline:
(§1)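 Recombinant enzyme at 0.5 μM final in mouse liver soluble proteome (1 mg protein/mL in PBS). HxBPyne probe cocktail 0.5 μM total final, with inhibitor 200 μM or DMSO. Preincubated 30 min on ice, then UV 365 nm for 1 h on ice. Rhodamine-azide click chemistry, 1 h RT in dark. SDS-PAGE with in-gel fluorescence; band intensity given as % of DMSO control.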
Target sequence in this assay (P22894 101-467 limits assumed): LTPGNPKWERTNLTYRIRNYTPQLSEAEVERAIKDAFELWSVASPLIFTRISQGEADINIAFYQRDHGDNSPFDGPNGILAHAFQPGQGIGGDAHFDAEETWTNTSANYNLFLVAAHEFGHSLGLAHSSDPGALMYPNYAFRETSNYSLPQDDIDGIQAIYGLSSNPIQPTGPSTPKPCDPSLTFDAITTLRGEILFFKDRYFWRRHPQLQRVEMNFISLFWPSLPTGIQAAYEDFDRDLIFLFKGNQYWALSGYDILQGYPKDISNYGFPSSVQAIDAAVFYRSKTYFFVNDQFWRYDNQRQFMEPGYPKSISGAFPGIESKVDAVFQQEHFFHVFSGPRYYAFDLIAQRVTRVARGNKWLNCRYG

Assay [3] has as its target Stromelysin-1 (Homo sapiens) (UniProt P08254). Description: Inhibition of human recombinant MMP3 at 200 uM by HxBPyne probe-based competitive activity based protein profiling assay in presence of 5 uM HxBpane competitor. The method, boiled down: as §1
In assay [4] the target is Macrophage metalloelastase (Homo sapiens) (UniProt P39900). Description: Inhibition of human recombinant MMP12 at 200 uM by HxBPyne probe-based competitive activity based protein profiling assay in presence of 5 uM HxBpane competitor. The method, boiled down:
as §1

Assay [5] has as its target T3, Disintegrin and metalloproteinase domain-containing protein 8 (Homo sapiens) (UniProt P78325).
T3 sequence (whole entry): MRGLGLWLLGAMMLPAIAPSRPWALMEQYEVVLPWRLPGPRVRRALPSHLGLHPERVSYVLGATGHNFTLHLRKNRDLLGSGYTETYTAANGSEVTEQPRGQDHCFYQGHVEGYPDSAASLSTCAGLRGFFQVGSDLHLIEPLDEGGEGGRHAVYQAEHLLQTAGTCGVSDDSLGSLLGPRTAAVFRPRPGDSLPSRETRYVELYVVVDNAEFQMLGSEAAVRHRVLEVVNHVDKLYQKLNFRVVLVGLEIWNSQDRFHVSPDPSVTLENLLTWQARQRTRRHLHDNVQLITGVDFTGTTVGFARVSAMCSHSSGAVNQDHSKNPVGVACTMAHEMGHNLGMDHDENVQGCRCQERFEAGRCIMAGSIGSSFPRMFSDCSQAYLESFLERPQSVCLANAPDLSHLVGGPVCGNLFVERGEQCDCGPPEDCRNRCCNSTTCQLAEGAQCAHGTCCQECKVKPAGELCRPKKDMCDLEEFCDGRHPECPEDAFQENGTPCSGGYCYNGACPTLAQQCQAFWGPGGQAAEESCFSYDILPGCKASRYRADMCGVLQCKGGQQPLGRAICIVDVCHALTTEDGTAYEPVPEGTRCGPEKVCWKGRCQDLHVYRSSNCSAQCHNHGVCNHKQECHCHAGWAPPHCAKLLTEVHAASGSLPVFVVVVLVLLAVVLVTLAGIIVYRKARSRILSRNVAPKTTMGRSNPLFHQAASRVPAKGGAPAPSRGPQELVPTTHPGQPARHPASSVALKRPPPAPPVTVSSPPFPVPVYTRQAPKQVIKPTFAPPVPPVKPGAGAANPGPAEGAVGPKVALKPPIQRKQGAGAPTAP
Description: Inhibition of human recombinant ADAM8 at 200 uM by HxBPyne probe-based competitive activity based protein profiling assay in presence of 5 uM HxBpane competitor. In outline:
as §1

Assay [6] has as its target T2, Neutrophil collagenase. Description: Inhibition of human recombinant MMP8 by fluorogenic substrate assay. In outline: (§2)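 Enzyme (MMP8 6 nM, MMP9 2 nM, MMP13 1.5 nM final) preincubated with inhibitor 30 min in 50 mM HEPES pH 7.5, 10 mM CaCl2, 0.05% Brij-35, at RT. Mca-PLGL-Dpa-AR-NH2 added at 5 μM; fluorescence (ex 328/em 393 nm) read each minute for 10 min. Initial rates by linear least squares; IC50 from variable-slope sigmoidal fit. Triplicate; mean with 95% CI.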
Target sequence in this assay (P22894 whole entry): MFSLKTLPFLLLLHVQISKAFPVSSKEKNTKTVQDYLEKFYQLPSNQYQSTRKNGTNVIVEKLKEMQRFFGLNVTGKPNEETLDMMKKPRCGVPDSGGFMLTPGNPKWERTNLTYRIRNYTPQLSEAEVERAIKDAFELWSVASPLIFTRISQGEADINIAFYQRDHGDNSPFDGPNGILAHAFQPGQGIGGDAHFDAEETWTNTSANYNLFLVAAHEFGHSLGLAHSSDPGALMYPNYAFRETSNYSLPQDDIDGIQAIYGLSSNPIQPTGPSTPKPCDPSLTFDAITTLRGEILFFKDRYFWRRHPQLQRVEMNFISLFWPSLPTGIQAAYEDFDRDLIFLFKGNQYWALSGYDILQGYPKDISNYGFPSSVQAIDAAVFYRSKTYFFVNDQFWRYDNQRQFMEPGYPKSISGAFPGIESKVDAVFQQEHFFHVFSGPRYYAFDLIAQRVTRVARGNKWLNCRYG

Assay [7] deals with T4, Matrix metalloproteinase-9 (Homo sapiens, UniProt P14780). Nature of the assay: Inhibition of human recombinant MMP9 at 200 uM by HxBP-Rh probe-based competitive activity based protein profiling assay in presence of 200 uM HxBP-alkyne. The method, boiled down:
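Enzyme 0.5 μM final, in PBS (ADAMTS4, neprilysin) or in 1 mg/mL mouse liver soluble proteome (MMP9). HxBP-Rh probe 0.5 μM final with 200 μM inhibitor or DMSO. Preincubated 30 min on ice, UV 365 nm 1 h on ice. Deglycosylated with PNGase F, then SDS-PAGE with fluorescence scanning. Activity given relative to DMSO control.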

Assay [8] addresses 72 kDa type IV collagenase (Homo sapiens) (UniProt P08253). Nature of the assay: Inhibition of human recombinant MMP2 at 200 uM by HxBPyne probe-based competitive activity based protein profiling assay in presence of 5 uM HxBpane competitor. In outline:
as §1

Assay [9] concerns the target Stromelysin-2 (Homo sapiens) (UniProt P09238). Nature of the assay: Inhibition of human recombinant MMP10 at 200 uM by HxBPyne probe-based competitive activity based protein profiling assay in presence of 5 uM HxBpane competitor. In outline:
as §1

Assay [10] has as its target T1, Collagenase 3. Nature of the assay: Inhibition of human recombinant MMP13 by fluorogenic substrate assay.
For assay [11], the target named is T4, Matrix metalloproteinase-9. Nature of the assay: Inhibition of human recombinant MMP9 by fluorogenic substrate assay. In outline:
as §2

In assay [12] the target is Matrix metalloproteinase-24 (Homo sapiens) (UniProt Q9Y5R2). Nature of the assay: Inhibition of human recombinant MMP24 at 200 uM by HxBPyne probe-based competitive activity based protein profiling assay in presence of 5 uM HxBpane competitor. In outline:
as §1

Assay [13] addresses Matrix metalloproteinase-16 (Homo sapiens) (UniProt P51512). Description: Inhibition of human recombinant MMP16 at 200 uM by HxBPyne probe-based competitive activity based protein profiling assay in presence of 5 uM HxBpane competitor. In outline:
as §1

Assay [14] has as its target T5, Stromelysin-3 (Homo sapiens) (UniProt P24347).
T5 sequence (whole entry): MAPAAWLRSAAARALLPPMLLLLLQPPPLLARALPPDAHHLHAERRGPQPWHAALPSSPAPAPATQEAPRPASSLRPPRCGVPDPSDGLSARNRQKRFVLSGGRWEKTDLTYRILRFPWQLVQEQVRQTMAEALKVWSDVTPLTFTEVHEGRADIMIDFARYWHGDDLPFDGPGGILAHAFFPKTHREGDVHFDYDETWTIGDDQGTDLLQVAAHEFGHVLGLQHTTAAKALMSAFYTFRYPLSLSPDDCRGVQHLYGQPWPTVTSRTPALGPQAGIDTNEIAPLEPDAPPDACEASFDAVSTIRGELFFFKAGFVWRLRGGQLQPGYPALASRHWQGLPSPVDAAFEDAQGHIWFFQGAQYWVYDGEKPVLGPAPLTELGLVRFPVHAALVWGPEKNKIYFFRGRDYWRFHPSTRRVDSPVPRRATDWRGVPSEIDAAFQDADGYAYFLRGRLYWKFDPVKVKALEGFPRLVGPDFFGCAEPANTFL
Nature of the assay: Inhibition of human recombinant MMP11 at 200 uM by HxBPyne probe-based competitive activity based protein profiling assay in presence of 5 uM HxBpane competitor. The method, boiled down: as §1

Assay [15] concerns the target T6, A disintegrin and metalloproteinase with thrombospondin motifs 5 (Homo sapiens) (UniProt Q9UNA0).
T6 sequence (whole entry): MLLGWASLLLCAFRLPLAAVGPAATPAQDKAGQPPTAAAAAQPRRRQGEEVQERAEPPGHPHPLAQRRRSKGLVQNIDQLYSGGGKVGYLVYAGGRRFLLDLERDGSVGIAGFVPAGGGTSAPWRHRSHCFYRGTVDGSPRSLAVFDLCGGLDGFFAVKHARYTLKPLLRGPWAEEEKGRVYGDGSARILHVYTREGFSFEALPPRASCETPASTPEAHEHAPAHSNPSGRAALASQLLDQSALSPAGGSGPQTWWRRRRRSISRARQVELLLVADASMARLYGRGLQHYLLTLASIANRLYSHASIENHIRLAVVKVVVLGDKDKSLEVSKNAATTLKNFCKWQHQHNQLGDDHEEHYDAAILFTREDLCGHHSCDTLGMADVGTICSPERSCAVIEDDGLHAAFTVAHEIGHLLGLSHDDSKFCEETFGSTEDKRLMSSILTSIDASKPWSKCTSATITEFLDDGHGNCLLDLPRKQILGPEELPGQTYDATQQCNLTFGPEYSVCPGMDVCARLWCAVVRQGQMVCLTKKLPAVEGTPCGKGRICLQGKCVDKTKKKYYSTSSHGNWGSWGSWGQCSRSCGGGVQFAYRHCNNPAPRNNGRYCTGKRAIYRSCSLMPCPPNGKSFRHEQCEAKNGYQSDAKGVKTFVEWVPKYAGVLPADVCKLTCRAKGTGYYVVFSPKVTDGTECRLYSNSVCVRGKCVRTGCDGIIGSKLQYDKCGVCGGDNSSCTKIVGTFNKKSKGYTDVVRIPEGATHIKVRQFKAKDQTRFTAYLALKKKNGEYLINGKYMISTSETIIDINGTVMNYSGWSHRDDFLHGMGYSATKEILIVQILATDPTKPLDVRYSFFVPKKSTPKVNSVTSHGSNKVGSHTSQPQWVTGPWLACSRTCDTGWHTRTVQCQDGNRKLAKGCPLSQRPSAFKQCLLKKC
Description: Inhibition of human recombinant ADAMTS5 at 200 uM by HxBPyne probe-based competitive activity based protein profiling assay in presence of 5 uM HxBpane competitor. The method, boiled down:
as §1

Assay [16] has as its target Matrix metalloproteinase-14 (Homo sapiens) (UniProt P50281). Description: Inhibition of human recombinant MMP14 at 200 uM by HxBPyne probe-based competitive activity based protein profiling assay in presence of 5 uM HxBpane competitor. In outline:
as §1

In assay [17] the target is Matrix metalloproteinase-15 (Homo sapiens) (UniProt P51511). Description: Inhibition of human recombinant MMP15 at 200 uM by HxBPyne probe-based competitive activity based protein profiling assay in presence of 5 uM HxBpane competitor. The method, boiled down: as §1

IC50 and Activity data for two molecules are collected here from ChEMBL document CHEMBL1140994, “Ranking the selectivity of PubChem screening hits by activity-based protein profiling: MMP13 as a case study” (Bioorg Med Chem, 2009).

pIC50: −log10 of the molar value. The source made the active and inactive calls. No cut-off for these calls is given here.

T4 sequence (P14780 whole entry): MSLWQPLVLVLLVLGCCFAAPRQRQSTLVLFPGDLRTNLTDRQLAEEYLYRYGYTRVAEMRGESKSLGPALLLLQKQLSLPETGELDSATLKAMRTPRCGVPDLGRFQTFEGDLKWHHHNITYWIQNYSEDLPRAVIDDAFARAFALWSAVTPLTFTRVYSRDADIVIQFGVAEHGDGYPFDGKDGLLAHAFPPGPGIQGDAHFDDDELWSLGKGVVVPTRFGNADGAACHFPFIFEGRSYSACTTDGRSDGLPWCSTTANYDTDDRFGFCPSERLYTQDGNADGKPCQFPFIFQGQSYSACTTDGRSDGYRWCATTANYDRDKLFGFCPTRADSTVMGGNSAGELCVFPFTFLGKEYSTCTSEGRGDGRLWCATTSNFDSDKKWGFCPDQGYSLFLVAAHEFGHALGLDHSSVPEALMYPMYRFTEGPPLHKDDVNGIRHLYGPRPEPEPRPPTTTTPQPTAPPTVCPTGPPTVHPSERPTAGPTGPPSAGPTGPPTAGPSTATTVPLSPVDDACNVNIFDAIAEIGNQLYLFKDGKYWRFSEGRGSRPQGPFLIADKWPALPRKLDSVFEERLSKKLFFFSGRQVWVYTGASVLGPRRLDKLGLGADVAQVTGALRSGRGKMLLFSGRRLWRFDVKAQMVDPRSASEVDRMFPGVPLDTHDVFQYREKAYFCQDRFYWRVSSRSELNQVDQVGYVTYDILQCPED
Sequence of Macrophage metalloelastase (Homo sapiens) (P39900 106-470 limits assumed): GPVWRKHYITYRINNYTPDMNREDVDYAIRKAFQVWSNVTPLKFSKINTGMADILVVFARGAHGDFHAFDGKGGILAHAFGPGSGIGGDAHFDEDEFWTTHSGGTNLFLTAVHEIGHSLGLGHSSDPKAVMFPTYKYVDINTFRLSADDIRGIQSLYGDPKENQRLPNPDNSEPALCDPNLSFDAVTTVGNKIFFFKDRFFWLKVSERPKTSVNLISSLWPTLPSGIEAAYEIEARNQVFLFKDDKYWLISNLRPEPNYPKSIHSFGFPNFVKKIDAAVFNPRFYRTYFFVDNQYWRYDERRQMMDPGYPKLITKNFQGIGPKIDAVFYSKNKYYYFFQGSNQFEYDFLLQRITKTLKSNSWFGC
Sequence of Stromelysin-2 (Homo sapiens) (P09238 99-476 limits assumed): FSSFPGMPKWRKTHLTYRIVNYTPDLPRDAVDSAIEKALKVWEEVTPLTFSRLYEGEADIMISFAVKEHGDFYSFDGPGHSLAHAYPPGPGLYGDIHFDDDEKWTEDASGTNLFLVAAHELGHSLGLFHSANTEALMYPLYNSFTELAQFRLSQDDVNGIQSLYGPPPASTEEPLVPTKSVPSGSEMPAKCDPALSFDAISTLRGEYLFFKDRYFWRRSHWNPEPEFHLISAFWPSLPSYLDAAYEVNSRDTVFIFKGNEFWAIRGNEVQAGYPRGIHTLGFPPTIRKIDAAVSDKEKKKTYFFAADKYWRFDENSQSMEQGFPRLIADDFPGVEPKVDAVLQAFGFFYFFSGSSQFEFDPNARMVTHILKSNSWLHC
Sequence of 72 kDa type IV collagenase (Homo sapiens) (P08253 110-660 limits assumed): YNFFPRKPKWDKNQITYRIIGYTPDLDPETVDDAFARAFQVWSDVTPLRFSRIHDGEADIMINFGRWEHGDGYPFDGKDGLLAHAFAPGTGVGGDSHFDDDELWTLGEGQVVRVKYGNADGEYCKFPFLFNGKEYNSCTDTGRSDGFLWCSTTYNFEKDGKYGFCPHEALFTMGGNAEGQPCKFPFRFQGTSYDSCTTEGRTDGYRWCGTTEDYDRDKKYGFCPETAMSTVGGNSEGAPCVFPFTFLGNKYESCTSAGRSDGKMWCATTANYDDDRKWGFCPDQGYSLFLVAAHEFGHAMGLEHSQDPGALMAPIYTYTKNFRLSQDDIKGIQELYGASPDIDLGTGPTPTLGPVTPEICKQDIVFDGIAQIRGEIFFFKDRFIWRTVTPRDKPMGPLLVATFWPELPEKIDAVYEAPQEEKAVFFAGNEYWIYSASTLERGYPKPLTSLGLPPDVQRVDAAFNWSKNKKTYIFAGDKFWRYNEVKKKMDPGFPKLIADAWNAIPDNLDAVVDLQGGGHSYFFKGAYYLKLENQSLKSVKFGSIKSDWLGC
Sequence of Stromelysin-1 (Homo sapiens) (P08254 100-477 limits assumed): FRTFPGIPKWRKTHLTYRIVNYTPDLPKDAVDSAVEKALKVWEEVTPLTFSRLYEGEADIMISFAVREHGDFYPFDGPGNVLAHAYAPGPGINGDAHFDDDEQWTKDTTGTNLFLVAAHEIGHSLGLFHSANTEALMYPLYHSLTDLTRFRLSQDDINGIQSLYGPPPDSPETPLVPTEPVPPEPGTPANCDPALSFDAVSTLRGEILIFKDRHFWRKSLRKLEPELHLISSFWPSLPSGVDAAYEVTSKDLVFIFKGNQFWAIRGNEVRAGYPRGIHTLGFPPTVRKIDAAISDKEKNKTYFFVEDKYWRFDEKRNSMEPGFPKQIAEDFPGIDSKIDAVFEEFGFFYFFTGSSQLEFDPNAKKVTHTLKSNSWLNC
Sequence of Matrix metalloproteinase-15 (Homo sapiens) (P51511 132-669 limits assumed): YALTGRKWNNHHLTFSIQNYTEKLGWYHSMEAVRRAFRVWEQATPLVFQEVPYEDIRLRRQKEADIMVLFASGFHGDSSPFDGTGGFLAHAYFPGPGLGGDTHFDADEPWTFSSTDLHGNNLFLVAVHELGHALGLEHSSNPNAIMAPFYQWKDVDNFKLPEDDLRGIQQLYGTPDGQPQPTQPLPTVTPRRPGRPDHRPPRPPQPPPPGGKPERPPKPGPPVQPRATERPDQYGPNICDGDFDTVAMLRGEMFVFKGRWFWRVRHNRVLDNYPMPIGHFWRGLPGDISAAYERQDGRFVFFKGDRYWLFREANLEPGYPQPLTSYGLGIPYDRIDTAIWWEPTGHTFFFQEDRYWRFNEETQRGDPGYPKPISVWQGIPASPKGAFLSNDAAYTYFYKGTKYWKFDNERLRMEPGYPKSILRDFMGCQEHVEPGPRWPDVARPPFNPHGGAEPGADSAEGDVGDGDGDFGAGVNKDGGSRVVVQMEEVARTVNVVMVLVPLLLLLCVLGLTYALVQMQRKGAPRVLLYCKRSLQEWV
Sequence of Matrix metalloproteinase-24 (Homo sapiens) (Q9Y5R2 whole entry): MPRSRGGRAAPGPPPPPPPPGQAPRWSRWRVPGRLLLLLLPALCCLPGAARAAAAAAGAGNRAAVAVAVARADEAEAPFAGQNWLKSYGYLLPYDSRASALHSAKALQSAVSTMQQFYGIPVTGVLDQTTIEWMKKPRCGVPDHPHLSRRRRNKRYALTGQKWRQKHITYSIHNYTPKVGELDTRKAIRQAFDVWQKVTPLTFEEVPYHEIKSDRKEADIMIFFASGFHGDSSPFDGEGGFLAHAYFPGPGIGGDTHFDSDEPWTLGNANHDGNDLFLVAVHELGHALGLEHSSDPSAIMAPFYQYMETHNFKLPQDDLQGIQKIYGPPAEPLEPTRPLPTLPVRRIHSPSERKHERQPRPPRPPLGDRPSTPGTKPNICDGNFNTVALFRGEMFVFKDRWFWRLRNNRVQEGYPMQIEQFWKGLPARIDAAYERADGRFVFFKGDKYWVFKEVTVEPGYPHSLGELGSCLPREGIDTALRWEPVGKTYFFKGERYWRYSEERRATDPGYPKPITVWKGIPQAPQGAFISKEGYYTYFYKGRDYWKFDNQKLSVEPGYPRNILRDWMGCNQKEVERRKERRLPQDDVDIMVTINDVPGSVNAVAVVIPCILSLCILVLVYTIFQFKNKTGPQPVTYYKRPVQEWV

What is called pIC50 is −log10 of the IC50, conventionally taken in molar units. With `CCCCCCOc1ccc(C(CC(=O)O)C(N)=O)cc1` (stereo unspecified), the negative-log IC50 (pIC50) at Collagenase 3 [1] is 4.57; on Neutrophil collagenase [6], 6.17; at Collagenase 3 [10] it was 5.89; in [11], 6.80. Besides, the outcome (on Neutrophil collagenase [2]; in [3]; in assay [4]; in assay [5]; in assay [7]; in [8]) was Active. Also, the outcome in assay [9] was Active.
On to `O=C(O)CCC(NS(=O)(=O)c1ccc(-c2ccccc2)cc1)C(=O)O` (stereo unspecified), for which the pIC50 is 4.89 at Collagenase 3 [1], 7.62 on Neutrophil collagenase [6], 6.55 at Collagenase 3 [10] and 4.85 in assay [11]. Moreover, the outcome (at Neutrophil collagenase [2]; in [3]; in assay [4]; in assay [12]; in assay [13]; in [8]) was Active. The result in [14], in [9], in [15], in assay [16] and in assay [17] was Active.
